# Compound activity deposited in PubChem BioAssay by The Scripps Research Institute Molecular Screening Center.
# Tn6 DDE FP = disrupts Tn6 cyclic peptide binding to fibrin D-Dimer-E complex. P02675. Fibrin DD(E) TRITC-Tn6 fluorescence polarization displacement. inhibition, % at 8.3 µM. 0.21% of 370,000 active. AID 720509;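 active means inhibition above a per-campaign cutoff: mean of compounds within control limits plus 3 SD, cut at about 15% in these data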;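 further: 0% = median of all compound wells on the plate and 100% = blocking peptide control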
# DDE Tn7 FP inh = disrupts Tn7 cyclic peptide binding to fibrin D-Dimer-E complex; FP displacement of FITC-Tn7 peptide from fibrin DD(E); 0% = median of compound wells per plate; inhibition, % at 8.3 µM; 0.13% of 370,000 active; AID 720508;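 active means inhibition above the mean of compounds falling within the control limits plus 3 SD of them, cut at about 14% in these data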;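 further: 0% = plate median of compound wells and 100% = 10 µM Aha-Tn7 peptide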
#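 Assay system: Human fibrin DD(E) protein | Medium: Tris buffer with calcium and detergent, pH 7.8 | Reagent: 0.1 µM fluorescent Tn7 | Compound dosing: Single point at 8.3 µM | Times: 10 min preincubation, 3 h with tracer, room temperature | Detection: Fluorescence polarization of the labelled Tn7 tracer | Controls: Aha-Tn7 high control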
# SIAE primary = human SIAE inhibition, primary screen | 0.69% of 370,000 active | SIAE FP-Rh probe binding, fluorescence polarization | inhibition, % at 9.66 µM | Q9HAT2 | AID 1053197;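 active means inhibition above a cutoff: mean of compounds within the control limits plus 3 SD of those, cut at about 17% in these data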;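 further: 0% = plate median of compound wells and 100% = probe without SIAE protein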
# mABHD4 FP = ABHD4 (mouse) inhibition, primary FP screen | Q8VD66 | purified mABHD4, FP-Rh probe fluorescence polarization | inhibition, % at 8.92 µM | 0.54% of 370,000 active | AID 720543;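 active means inhibition exceeding the mean over every tested compound plus 3 SD, cut at about 30% in these data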;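 further: 0% = plate median of compound wells and 100% = S159A mutant with DMSO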
#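 assay system = mABHD4 protein | compound dosing = single nominal dose of 8.92 µM, 0.89% DMSO final | read-out basis = percent inhibition of probe binding, normalized to plate controls | schedule = Enzyme–compound pre-incubation 45 min, then probe 60 min, both 25 °C | detection = fluorescence polarization, excitation 525 nm, emission 598 nm, BODIPY TMR filters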
# TCR-CD3 inh = inhibitors of human TCR-CD3 interaction; TAMRA-labeled TCR probe fluorescence, biochemical; inhibition, % at 9.4 µM; 0.37% of 360,000 active; in the data active means inhibition above about 19%;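 further: recombinant mutant TCR 2C K166C tagged with TAMRA read by polarization; 0% = receptor in buffer alone and 100% = receptor with positive control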
# HTRA1 inhibitor = blocks human HTRA1 serine peptidase. recombinant HTRA1, FP-rhodamine activity-based probe, fluorescence polarization. Q92743. 0.5% of 340,000 active. inhibition, % at 5.96 µM; in the data active means inhibition above about 36%;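 further: 0% = enzyme with DMSO and 100% = wells lacking enzyme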
# Target sequence (Q92743 whole entry, looked up): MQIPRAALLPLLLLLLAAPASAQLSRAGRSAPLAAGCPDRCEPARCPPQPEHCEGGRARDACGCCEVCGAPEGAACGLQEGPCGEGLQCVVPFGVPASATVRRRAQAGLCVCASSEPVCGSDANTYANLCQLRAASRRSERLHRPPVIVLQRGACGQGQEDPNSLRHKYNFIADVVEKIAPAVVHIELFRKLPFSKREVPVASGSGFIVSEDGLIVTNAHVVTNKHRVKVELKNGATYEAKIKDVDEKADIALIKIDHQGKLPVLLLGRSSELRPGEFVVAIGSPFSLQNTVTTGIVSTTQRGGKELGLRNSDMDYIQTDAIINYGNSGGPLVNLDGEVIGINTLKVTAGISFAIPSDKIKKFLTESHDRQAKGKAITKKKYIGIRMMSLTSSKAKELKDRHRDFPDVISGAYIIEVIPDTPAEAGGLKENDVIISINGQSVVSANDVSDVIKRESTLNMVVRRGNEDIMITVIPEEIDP
# mABHD4 conf = ABHD4 (mouse) inhibition, FP confirmation. shares compounds with mABHD4 FP. purified mABHD4, FP-Rh probe fluorescence polarization. inhibition, % at 8.92 µM. 55% of 1,800 active. AID 720658;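 active means mean inhibition across replicates above the hit cutoff set in the primary screen, cut at about 30% in these data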;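 further: 0% = wild-type ABHD4 with DMSO and 100% = catalytically dead S159A mutant with DMSO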
# SIAE inh conf = confirmation of human SIAE inhibitors; AID 1117263; shares compounds with SIAE primary; inhibition, % at 9.66 µM; SIAE FP-Rh activity-based probe, fluorescence polarization; 13% of 2,300 active;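 active means mean inhibition of the replicates above the hit cutoff set in the primary screen, cut at about 17% in these data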;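 further: 0% = SIAE with DMSO and probe and 100% = probe without SIAE; inhibitors lower polarization as more probe stays unbound to SIAE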
# The depositor's hits bear a star; x = no result shown; + = active, no number. Shown are actives, neighbours in structure and some others; about 1.8% of the full set was active somewhere.
SMILES,Tn6 DDE FP,DDE Tn7 FP inh,SIAE primary,mABHD4 FP,TCR-CD3 inh,HTRA1 inhibitor,mABHD4 conf,SIAE inh conf
COC(=O)c1sc(NC(=O)COc2ccc(OC)cc2)nc1C,-2,-5,-11,6,3,3,x,x
COc1cc(/C=N/Nc2nc3ccccc3[nH]2)cc(OC)c1O,-7,-3,18*,38*,-4,12,26,16
Cc1c(C)n(CCc2ccccc2)c2ncnc(NN)c12,-2,0,1,3,-5,0,x,x
CN(C(=O)c1cn(C)c2ccccc12)c1ccc(Oc2cccnc2)cc1,-4,1,3,0,1,x,x,x
Cc1ccc2c(c1)C1CS(=O)(=O)N(Cc3ccc(F)cc3)CN1C2 (stereo not drawn),-1,2,-5,-5,x,x,x,x
O=C1NN(c2cccc(Br)c2)C(=O)/C1=C\c1ccc(O)cc1,-6,-7,19*,37*,3,-1,41*,4
C[C@@H]1C[C@H]2[C@@H](Cc3ccccc3)C(=O)N3[C@H](c4ccccc4)[C@H](C)C[C@H]3[C@@H](Cc3ccccc3)C(=O)N2[C@@H]1c1ccccc1,-4,0,9,50*,x,x,39*,x
O=C(O)c1ccccc1Nc1cccc(OCc2ccc3ccccc3n2)c1,2,6,11,36*,4,-3,33*,x
CN1OC[C@@H]2CN(C(=S)Nc3cc(C(F)(F)F)cc(C(F)(F)F)c3)[C@H](c3ccccc3Br)C[C@@H]21,3,2,-3,-8,-6,x,x,x
O=S1(=O)c2ccccc2-c2c(nnn2CC2CCCCC2)CN1C1CC1,6,-11,-5,-2,x,x,x,x
O=c1nc2s/c(=C\c3ccc(-c4ccccc4[N+](=O)[O-])o3)c(=O)n2nc1-c1ccccc1,5,9,22*,40*,1,27,34*,6
COc1ccc(C2C3=C(CC(C)(C)CC3=O)Oc3ncn4nc(-c5cccnc5)nc4c32)cc1 (stereo not drawn),-15,8,-2,30*,3,2,-13,x
COc1ccc(Cn2c(O)c(/C=N/NC(=O)c3cccnc3)c3ccccc3c2=O)cc1,-17,-2,29*,31*,0,10,45*,7
CC(C=NN=C1C(=O)Nc2ccccc21)=Cc1ccccc1,7,-1,-3,-2,8,x,x,x
Cc1nn(Cc2ccccc2)c2c1C(c1ccc(Cl)cc1)C(C#N)=C(N)O2 (stereo not drawn),-13,-15,2,34*,-5,8,-1,x
CCOc1cc(OCC)cc(C(=O)N2CCC[C@@H]2C(=O)N2CCC[C@@H]2C(=O)NCc2cccc(OC)c2)c1,-4,3,6,-4,-2,x,x,x
Cc1sc2nc(SCC(=O)c3ccc(O)c(O)c3)n(C)c(=O)c2c1C,-5,-1,-25,27,x,x,x,x
CCn1c(=O)n(CC(=O)N2CCCC2)c(=O)c2ccccc21,6,-4,3,1,x,x,x,x
Cc1nn(-c2ccccc2)c(C)c1/C=N/Nc1nc2ccccc2[nH]1,-6,-7,24*,42*,-5,19,56*,37*
CCOc1cc(/C=C2/C(=O)NN(c3cccc(Cl)c3)C2=O)ccc1O,0,0,6,36*,-5,-4,38*,x
COC(=O)c1ccc(N2NC(=O)/C(=C/c3ccc(OC)c(OC)c3)C2=O)cc1,3,-2,-18,6,-2,3,x,x
CCCOc1ccccc1-n1sc2c(c1=S)-c1cc(OC)cc3c1N(C(=O)C3=O)C2(C)C,1,5,10,35*,5,18,60*,x
O=C(CN1C(=O)/C(=C2/SC(=S)N(CCS(=O)(=O)O)C2=O)c2ccccc21)Nc1cccc(Br)c1,-7,7,18*,60*,12,-23,70*,5
